Tested on: MS2 coat protein
Assay: apparent Kd, MS2 coat protein; higher = weaker binding; RNA-MaP array; FMN 200 µM where present
In short: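 Designs were transcribed by stalled E. coli RNA polymerase on Illumina sequencing-chip clusters. They were titrated with SNAP-549-labelled MS2 coat protein from 0.7 or 1.5 nM, doubling to 3 µM, in 100 mM Tris-HCl pH 7.5, 80 mM KCl, 4 mM MgCl2, BSA, DTT, yeast tRNA and Tween-20, without and then with constant ligand. The apparent Kd is the median of filtered per-cluster fits after normalisation of green signal to red-channel RNA signal and control-cluster median Fmax.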

[1] = designed as: OFF switch for flavin mononucleotide, no ligand
[2] = ligand present: flavin mononucleotide, designed as: OFF switch for flavin mononucleotide
[3] = designed as: ON switch for flavin mononucleotide, no ligand
[4] = ligand present: flavin mononucleotide, designed as: ON switch for flavin mononucleotide

“UUGGUAUUUGUAGGAUAUCUGUCGCCACCGUGUGGAGAAGGACGAACAUGAGGAUCACCCAUGUAUCAUGGUGUGGGCUUUGCU” was tested, and the “apparent Kd” value [1] was 302 nM and the “apparent Kd” value [2] was 317 nM.

“UAUAUGUCAGGAUAUCGAUUGGAGCGGAAUUUAGCUUUGGUCGAGAAGGGACAUGAGGAUCACCCAUGUUCAAC” was tested, and the “apparent Kd” value [1] was 19.8 nM and the “apparent Kd” value [2] was 37.8 nM.

For “UGGUACUAGGGAGGAUAUGGGAAGAUACAUGAGGAUCACCCAUGUUUAAGAAUGCCGAGUGGCAACUAGAAGGCCCUAGUACCU”, the “apparent Kd” value [3] was 478 nM and the “apparent Kd” value [4] was 20.5 nM.

For “UACGGACAUGAGGAUCACCCAUGUGAGGAUAUCGGUACCGAUAGCAUAAUCUGCUCGGCGAGAAGGCACAGCGU”, the “apparent Kd” value [1] was 29.8 nM and the “apparent Kd” value [2] was 42.8 nM.

“GCUAGUAUUGCAGGAUAUUGAGAUUAAUUAAGGCAAGAAGGGCAUUACAUGAGGAUCACCCAUGUUUUCCUUAGUCAUACUAGC” was tested, and the “apparent Kd” value [1] was 7.12 nM and the “apparent Kd” value [2] was 7.4 nM.

“GGUCGUCACAUAUACAUGAGGAUCACCCAUGUCAAAAGACAUGAGGAUAUGGAUAAUAAUAUAAACCAGAAGGCAUGGACGACC” was tested, and the “apparent Kd” value [3] was 961 nM and the “apparent Kd” value [4] was 59.6 nM.

“UUGGUCGUCGUAGGAUAUGUAGGAUAUUCCUACAUGAGGAUCACCCAUGUUGACAUGGAAGAAGGACAGAAGGACGAUGUCCAU” was tested, and the “apparent Kd” value [3] was 447 nM and the “apparent Kd” value [4] was 5.71 nM.

“UCGGGCAACCGAAAUAGGACGGCUGAGGAUAUGACAUGAGGAUCACCCAUGUACAGGGCCACAGGUCAGAAGGCAGCCUUUUGG” was tested, and the “apparent Kd” value [1] was 161 nM and the “apparent Kd” value [2] was 36.5 nM.

“ACGAAAACACAAAUGUUCCACGGUGCAGAAGGGUCCCUCACAUGAGGAUCACCCAUGUAACUCGGACAGGAUAUGCUUUUGGGA” was tested, and the “apparent Kd” value [3] was 380 nM and the “apparent Kd” value [4] was 11.4 nM.

In the case of “UGUACGGACAUGAGGAUCACCCAUGUAACCAAGCAGUUGGUACAGGAUAUCGCUUAAUAACUAAGCGAGAAGGGUGGUUCUGCA”, the “apparent Kd” value [3] is reported as 32.5 nM and the “apparent Kd” value [4] is reported as 63.4 nM.

With “CGUAUGUCAGGAUAUGCGUAUGCCGCCCAGAACGGGCAGCAGCAGAAGGGACAUGAGGAUCACCCAUGUUCGGG” the “apparent Kd” value [1] was 68.3 nM and the “apparent Kd” value [2] was 73.1 nM.

In the case of “GGUCGUCACAUUAACAUGAGGAUCACCCAUGUCUCUAGACAUGAGGAUAUGGAUCCUAAUUGGAUCCAGAAGGCAUGGACGACC”, the “apparent Kd” value [3] is reported as 1490 nM and the “apparent Kd” value [4] is reported as 142 nM.

With “GCGUCAGAAUUAAUUGUGACAGACAGAAGGCAAUAGUAUGUGACCGACAUGAGGAUCACCCAUGUUGAGGAUAUGUAUUGACGC” the “apparent Kd” value [1] was 5.26 nM and the “apparent Kd” value [2] was 6.53 nM.

With “UAGGUGUGAGGAUAUGGUAAAGAAAAGAUGAUGAAAGAACUCCAGAAGGCACAUGAGGAUCACCCAUGUAGAUG” the “apparent Kd” value [1] was 26.3 nM and the “apparent Kd” value [2] was 54.5 nM.

In the case of “GGAAAGGACAGAGGAUAUACGUGCUAGAGAUACUAGCAAAAUUUCCUCACAUGAGGAUCACCCAUGUAGAAGGCUGUCCUAUCG”, the “apparent Kd” value [1] is reported as 16.2 nM and the “apparent Kd” value [2] is reported as 394 nM.

In the case of “ACUAUACGAGGAUAUACUGUCGGGCCUCGGGCAUACAUACGACAUGAGGAUCACCCAUGUAGAAGGCGUUUACU”, the “apparent Kd” value [1] is reported as 34.3 nM and the “apparent Kd” value [2] is reported as 61.6 nM.

With “GUACAUGAGCAGAAGGGCAUUUAAUUAGAUUUUUAUGUUGAUCAGAAAUGCAGGAUAUGUUAAACAUGAGGAUCACCCAUGUAC” the “apparent Kd” value [3] was 218 nM and the “apparent Kd” value [4] was 24.1 nM.

For “UUGGGUCGGGAGGAUAUUCGGGCCCAAGGGCUUGGAGAAGGCUCGACAUGAGGAUCACCCAUGUAAGUGUACUU”, the “apparent Kd” value [1] was 26.4 nM and the “apparent Kd” value [2] was 73.3 nM.

For “UUGAAUUUAAACAUGAGGAUCACCCAUGUGUCAUAGUUGAUAUAGGAUAUGUUUAUACUUUGAAAGCAGAAGGAUGACGAUACU”, the “apparent Kd” value [3] was 18.9 nM and the “apparent Kd” value [4] was 15.2 nM.

With “UAAAUAAUGUAAGGAUAUACAUGAGGAAUUCUCGUAGAAGGUACAUGACAUGAGGAUCACCCAUGUAUCGCUCAGUAGAGCGUA” the “apparent Kd” value [3] was 152 nM and the “apparent Kd” value [4] was 311 nM.

For “GGGCUCAUCGAGAAGGCCUCAACAUGAGGAUCACCCAUGUUGUAAUAUGGGAGGAUAUCGAUGAUACAGCUACGUUUCGUACCC”, the “apparent Kd” value [3] was 18 nM and the “apparent Kd” value [4] was 6.25 nM.

With “GGAAAUCAUGUAGGAUAUGCAUGGCGAAGCUACGCAGAAGGACAUGAGGAUCACCCAUGUUAUAGCGUCCGAGAAAGGAUGCGA” the “apparent Kd” value [1] was 55.6 nM and the “apparent Kd” value [2] was 114 nM.

In the case of “UUCGAGUUGCAAGGAUAUCUUAUUUAGAUUUUAAGAGAAGGUGCUUCACAGCUACAUGAGGAUCACCCAUGUCUUUCUUCUUAU”, the “apparent Kd” value [3] is reported as 29.7 nM and the “apparent Kd” value [4] is reported as 23.7 nM.

For “GUAGCUGCAGGAUAUCUAUCUUCUGACAUGAGGAUCACCCAUGUACUUACUUGGCUCAGUGGAGAAGGGCAGCGUU”, the “apparent Kd” value [1] was 124 nM and the “apparent Kd” value [2] was 84.2 nM.

In the case of “GUUAGGCAUGUAGGAUAUCCAUUGCGUCGCGUUGGAGAAGGGCAGCACACAUGAGGAUCACCCAUGUGGUCUCCCAUGAUGUGU”, the “apparent Kd” value [1] is reported as 215 nM and the “apparent Kd” value [2] is reported as 254 nM.

In the case of “UAUAUAUAGUAAGGAUAUGUAAUUAUUUAAUAAACAGAAGGUACUGACAUGAGGAUCACCCAUGUUUUAGUGUGGGCAUGUAGA”, the “apparent Kd” value [1] is reported as 80.5 nM and the “apparent Kd” value [2] is reported as 135 nM.

In the case of “AAAAGACAUGAGGAUCACCCAUGUCAAGACAUGGGAGGAUAUGCAUGGAAAACAUGCUGUGCAGAAGGCUCAUGUC”, the “apparent Kd” value [3] is reported as 32.6 nM and the “apparent Kd” value [4] is reported as 22.4 nM.

With “UGGAUCAUCGGAGGAUAUCAUGUGUAAACAUGAGGAUCACCCAUGUCGUACGAGAGUACGGAGAUUGAGAAGGCCGAUGAUCCU” the “apparent Kd” value [3] was 85.4 nM and the “apparent Kd” value [4] was 16.4 nM.

In the case of “AAACCGUGUGGAGGAUAUGCAGUUGAGGUAAGGCGGCAGCUCUAUACGACAGCAGAAGGCCACAUGAGGAUCACCCAUGUAGGU”, the “apparent Kd” value [1] is reported as 122 nM and the “apparent Kd” value [2] is reported as 53.2 nM.

With “CGUAACUGCAUAGGAUAUUGAUACAUGAGGAUCACCCAUGUUUUUCGGAUUAGAUAUAUACUAAGCAAGAAGGAUGGAGUUACG” the “apparent Kd” value [3] was 7.83 nM and the “apparent Kd” value [4] was 5.26 nM.

In the case of “GGGUACAUCGGAGGAUAUCAUGUAAAUACAUGAGGAUCACCCAUGUCGCUGGAGACAUCGGAGAUUGAGAAGGCCGAUGUACCG”, the “apparent Kd” value [3] is reported as 26.6 nM and the “apparent Kd” value [4] is reported as 303 nM.

With “CCGGCUGCUGUGAGGAUAUGCCUGUGGGUGCGCGGGCAGAAGGCACAUGAGGAUCACCCAUGUCCUGCGGUCCC” the “apparent Kd” value [1] was 25.7 nM and the “apparent Kd” value [2] was 50.6 nM.

In the case of “ACAUGAGGAUCACCCAUGUUGAAUUAGGAUAUUUGACUGCACAUGAGGUUCACCCAUGUUCUACCGGAGAAGGGAUUAAUAAUU”, the “apparent Kd” value [3] is reported as 129 nM and the “apparent Kd” value [4] is reported as 132 nM.

In the case of “AUACAUGAGGAUCACCCAUGUCAGCGGCAGUGCUGCAGAUCAAGAAGGGAUCCCGUGGGCCGGGAUCAGGAUAUUGAUCCUGCA”, the “apparent Kd” value [3] is reported as 105 nM and the “apparent Kd” value [4] is reported as 18.6 nM.

In the case of “AUAAUUUUAUAUAUCUUAUUUAUCAGAAGGCAUAACAUGAGGAUCACCCAUGUAUAUUAUUGUUAUGAGGAUAUGAUUUAGUUA”, the “apparent Kd” value [1] is reported as 10.1 nM and the “apparent Kd” value [2] is reported as 58.3 nM.

For “AAACAUGUCCGAGGAUAUCUGAGAUCAUUUUCAAGAGAAGGCGGACAUGAGGAUCACCCAUGUCUCUCCUCAUCAACUCCAAAG”, the “apparent Kd” value [1] was 7.22 nM and the “apparent Kd” value [2] was 35.6 nM.

For “UUCCAACGAGGAUAUCGAUGGUGGAACAUGAGGAUCACCCAUGUAUGAGAUAUUGUAGUUCGAGAAGGCGUUCAGU”, the “apparent Kd” value [1] was 36.9 nM and the “apparent Kd” value [2] was 32.2 nM.

With “CUGAGCUGAGGAUAUACAUGAGGAUCACCCAUGUGUUGGAGCUUGCGUACAGGCAGAUGUAGAAGGCAGUUCGG” the “apparent Kd” value [1] was 23.6 nM and the “apparent Kd” value [2] was 88.2 nM.

In the case of “GUGUAGAUAGGAUAUGCUGGAAUCUAGCGAAGCUAGGUUCUACAUGAGGAUCACCCAUGUAGAAGGGUCUACAC”, the “apparent Kd” value [1] is reported as 33.4 nM and the “apparent Kd” value [2] is reported as 22.6 nM.

“AUUGUUAAGUUAGGAUAUAGUAAAAUAAUUUAGUUAGAAGGAGCUCACAUGAGGAUCACCCAUGUAAGAGGAUCACCCAUGUAU” was tested, and the “apparent Kd” value [1] was 25.6 nM and the “apparent Kd” value [2] was 20.1 nM.

For “AAUAAACUCACAGGAUAUAGCAGCGGUCGCGUGAACUUACAGGCGACGAGGCUAGAAGGGUGACCACAUGAGGAUCACCCAUGU”, the “apparent Kd” value [3] was 817 nM and the “apparent Kd” value [4] was 219 nM.
